One test concerns NCI-H460. The test is described as follows: Cytotoxicity against human NCI-H460 cells after 1 hr. The settings on record: NCI-H460, 1 h. Format: functional, cell-based. In short, it runs like this: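 Cells harvested at 72 h and counted by Coulter counter. IC50 is the concentration giving 50% less growth than untreated control, as mean of three assays.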
The target of test [1] is T1, DNA topoisomerase 1 (Homo sapiens) (UniProt P11387).
T1 sequence (whole entry): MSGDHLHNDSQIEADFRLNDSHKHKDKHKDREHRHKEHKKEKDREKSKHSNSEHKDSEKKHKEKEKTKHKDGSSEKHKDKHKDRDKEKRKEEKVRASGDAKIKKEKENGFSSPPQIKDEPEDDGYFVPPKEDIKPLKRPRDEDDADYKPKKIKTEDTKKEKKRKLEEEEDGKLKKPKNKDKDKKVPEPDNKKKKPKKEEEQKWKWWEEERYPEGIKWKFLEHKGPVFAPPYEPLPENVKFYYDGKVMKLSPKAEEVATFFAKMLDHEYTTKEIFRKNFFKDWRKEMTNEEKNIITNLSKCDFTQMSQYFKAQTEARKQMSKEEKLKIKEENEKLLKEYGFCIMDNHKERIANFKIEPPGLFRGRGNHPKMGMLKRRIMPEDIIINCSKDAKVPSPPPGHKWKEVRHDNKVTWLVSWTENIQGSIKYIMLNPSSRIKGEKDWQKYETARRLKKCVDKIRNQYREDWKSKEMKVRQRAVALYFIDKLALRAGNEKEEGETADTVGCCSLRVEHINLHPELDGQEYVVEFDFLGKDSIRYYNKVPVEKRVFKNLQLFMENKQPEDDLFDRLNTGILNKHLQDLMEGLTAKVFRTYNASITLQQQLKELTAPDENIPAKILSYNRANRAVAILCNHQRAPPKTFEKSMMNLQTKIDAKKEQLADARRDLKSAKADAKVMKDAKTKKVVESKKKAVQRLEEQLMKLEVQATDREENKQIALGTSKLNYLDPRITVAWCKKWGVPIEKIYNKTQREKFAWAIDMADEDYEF
The test is described as follows: Effect on stabilization of human recombinant topoisomerase 1-mediated DNA cleavage after 30 mins. The gist of the method: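 3'-end-labelled 751-bp BamHI–EcoRI SV40 DNA fragment (20,000 cpm/sample) with 640 ng full-length human recombinant topo I. Buffer: 10 mM Tris–HCl pH 7.6, 150 mM KCl, 5 mM MgCl2, 15 µg/ml BSA, 0.1 mM DTT. Drug at 1, 10, 50 µM, 30 min at 37 °C. Stopped with 0.5% SDS/0.3 mg/ml proteinase K, 45 min at 42 °C. Denaturing 8% polyacrylamide gel.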

Test [2] has as its target T1, DNA topoisomerase 1 (Homo sapiens). The test is described as follows: Inhibition of human recombinant topoisomerase 1 assessed as DNA plasmid relaxation after 30 mins. In short, it runs like this:
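Supercoiled pBR322 DNA (200 ng) with purified topo I in 20 mM Tris–HCl pH 7.6, 150 mM KCl, 5 mM MgCl2, 0.1 mM EDTA, 0.1 mM DTT, 0.5 µg/ml BSA. Compound at 1, 10, 50 µM, 30 min at 37 °C. Stopped with SDS/proteinase K at 42 °C for 45 min. Run on 0.8% agarose, ethidium bromide stained.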

SMILES strings stand for the structures. Calls of active or inactive are those of the source. The rule behind the calls is not given here. Bounds are passed on as bounds.

The term IC50 denotes the concentration at which inhibition is half-maximal.

As for `Cc1oc2c3c(ccc2c(=O)c1Br)C(=O)c1cccc(O)c1C3=O`, the IC50 in the test with NCI-H460 came out at 6.5 µM.

Take `COc1cccc2c1C(=O)c1c(OCCN(C)C)cccc1C2=O`: in the test with NCI-H460, the IC50 was > 100 µM. The outcome in test [1] was Active.

As to `Cc1cc(=O)c2ccc3c(c2o1)C(=O)c1c(O)cccc1C3=O`, the result in test [2] was inactive. The same compound displayed an IC50 in the test on NCI-H460 of 5.5 µM. For the same compound, the outcome in test [1] was Active.

For `COc1cccc2c1C(=O)c1c(ccc3c(=O)cc(-c4ccccc4)oc13)C2=O`, in the test on NCI-H460, the IC50 is > 100 µM.

With `COc1cccc2c1C(=O)c1c(ccc3c(=O)cc(C)oc13)C2=O`, in the test on NCI-H460, the IC50 is > 260 µM.

`Cc1cc(=O)c2c(O)cc3c(c2o1)C(=O)c1c(O)cc(O)cc1C3=O` [TOPOPYRONE C] had an IC50 in the test on NCI-H460 of 29.5 µM.

Regarding `Cc1oc2c3c(ccc2c(=O)c1Br)C(=O)c1ccc(Br)c(O)c1C3=O`, the outcome in test [2] was inactive. Moreover, the midpoint of inhibition with NCI-H460, the IC50, lay at 4.95 µM.

`O=C1c2cccc(O)c2C(=O)c2c1ccc1c(=O)cc(-c3ccccc3)oc21` had an IC50 with NCI-H460 of 7.06 µM.

Compound `CC[C@@]1(O)C(=O)OCc2c1cc1n(c2=O)Cc2cc3c(CN(C)C)c(O)ccc3nc2-1` [TOPOTECAN] registered an IC50 in the test with NCI-H460 of 1.18 µM.

With `COc1cccc2c1C(=O)c1c(O)cccc1C2=O`, the IC50 in the test on NCI-H460 was > 100 µM. The result in test [1] was Active.

As for `COc1cccc2c1C(=O)c1c(O)ccc([N+](=O)[O-])c1C2=O`, the midpoint of inhibition with NCI-H460, the IC50, lay at 160 µM. Also, the result in test [1] was Active.

`COc1cc(OC)c2c(c1)C(=O)c1cc(OC)c3c(=O)cc(C)oc3c1C2=O`: in the test on NCI-H460, the IC50 is > 100 µM.

With `Cc1cc(=O)c2ccc3c(c2o1)C(=O)c1c(O)ccc([N+](=O)[O-])c1C3=O`, the IC50 in the test on NCI-H460 came out at 9.1 µM.

`Cc1cc(=O)c2ccc3c(c2o1)C(=O)c1c(OCCN(C)C)cccc1C3=O`: half-maximal inhibition in the test on NCI-H460 (IC50) was put at 7.15 µM. The IC50 values of the last two compounds are within 1.5-fold of each other.

These data come from ChEMBL document CHEMBL1141506, “Synthesis and cytotoxic activity of a new series of topoisomerase I inhibitors” (Bioorg Med Chem Lett, 2008).
